Read-outs that look alike come from different tables or passages of the source.
Legend:
TNFα release [1] = test: TNFα PK/PD model, lipopolysaccharide-stimulated whole blood ex vivo assay; type: in vivo, human; conditions: for Sigmoidicity parameter γ: Imax-model of TNFα inhibition
Summary of the method: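 Whole blood was drawn straight into LPS-containing tubes and incubated, then ex vivo TNFα was measured. With PK parameters fixed, one common sigmoid Imax model was fitted for both compounds, driven by a weighted sum of plasma and transduction-compartment concentrations. The weight was estimated from data. The driving concentration was total for the test compound and unbound for the reference steroid. Nonlinear mixed effects, FOCE.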

TNFα release [2] = test: Simulated dose-response and equipotent dose relationship from the PK/PD model; type: in vivo, human; conditions: for TNFα inhibition at the highest studied doses: dose-response curves
Summary of the method: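 The fitted PK/PD model was simulated to give dose-response curves, with response defined as average TNFα inhibition over 24 h after 5 consecutive daily oral doses. Confidence intervals came from repeated simulations using parameters sampled from the estimated covariance matrix. Equipotent doses were defined as those giving the same average inhibition. Their confidence intervals accounted simultaneously for the uncertainty of both dose-responses.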

[3] = ref data on file, AstraZeneca; cited from earlier work
[4] = tested on: release of the cytokines TNFα, interferon-γ, interleukin-6, interleukin-8, macrophage inflammatory protein-1α and -1β; type: in vivo, human; conditions: total plasma concentrations; six pro-inflammatory cytokines
Summary of the method: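 Static nonlinear mixed effects sigmoid Imax models related observed total plasma drug concentrations to ex vivo LPS-stimulated release of TNFα, IFN-γ, IL-6, IL-8, MIP-1α and MIP-1β. Data were pooled from the single and multiple ascending dose studies. Lognormal between-subject variability was used, with lognormal residual error (additive on log scale). Models were estimated by FOCE.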

[5] = type: in vivo, human
Summary of the method: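 Data pooled from single ascending dose (2–155 mg) and multiple ascending dose (10, 20, 40, 80, 125 mg) studies in healthy volunteers; prediabetic obese cohort and sub-LLOQ (5 nM) data excluded. Two-compartment model with first-order absorption and lag time on total plasma concentrations. Oral dose entered as a linear covariate on relative bioavailability and as a covariate on absorption rate. Lognormal interoccasion variability for days 1 and 5. Fitted by nonlinear mixed effects, FOCE.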

[6] = literature average of plasma protein binding parameters ref 24, 25, 26, 27; cited from earlier work
[7] = type: in vivo, human; remark: listed apart in the source
[8] = average over 24 hours following 5 consecutive daily doses
[9] = unbound prednisolone, oral (apparent)

Compound: CC(C)[C@H](NC(=O)C(C)(F)F)[C@H](Oc1ccc2c(cnn2-c2ccc(=O)n(C)c2)c1)c1ccccc1 [AZD9567]
- Sigmoidicity parameter γ (TNFα release [1]): 1.40
- Potency as inhibitor of TNFα release relative to prednisolone (TNFα release [1]; unbound IC50 4.87 nM vs 17.0 nM): ~ 3.5 fold
- Average TNFα inhibition (TNFα release [2]; AZD9567 40 mg, average over 24 hours following 5 consecutive daily doses): 43%
- TNFα inhibition at the highest studied doses (TNFα release [2]; [8]): 60–75%
- Equipotent dose of AZD9567 (95% CI) (TNFα release [2]; equipotent to prednisolone 20 mg): 40 mg
- Doses required for equipotency relative to prednisolone (TNFα release [2]; in vivo): roughly twofold higher doses
- Unbound fraction [3]: ^c Derived from the estimate of IC50 for total AZD9567 concentrations using an unbound fraction of 0.637%.
- Inhibition of cytokine release [4]: inhibited the release of the cytokines
- Absorption rate constant ka0 ([5]; absorption rate in the limit of zero dose): 38.2 h⁻¹
- Covariate model (dose on F) s ([5]; decrease in relative bioavailability F per mg dose, F=1-s×Dose): 0.00253 mg⁻¹
- Covariate model (dose on ka) α ([5]; dose-dependent absorption rate): 0.0592 mg⁻¹
- Covariate model (dose on ka) λ ([5]; dose-dependent absorption rate): 0.103
- Decrease of relative bioavailability ([5]; for every additional 4 mg AZD9567 dosed): ~ 1 % unit
- half-life ([5]; human, plasma, oral): 4.4 h
- Unbound clearance relative to prednisolone ([5]; implied by the low fraction unbound): more than fivefold higher unbound clearance
- Intercompartment clearance Q ([5]; total AZD9567): 0.500 L/h
- Peripheral volume of distribution Vp ([5]; total AZD9567): 392 L
- Clearance CL ([5]; total AZD9567, oral): 3.70 L/h
- Central volume of distribution Vc ([5]; total AZD9567, oral (apparent)): 26.8 L
- Contribution of the first phase to AUC ([5]; two-compartment model): 88%

Compound: C[C@]12C=CC(=O)C=C1CC[C@@H]1[C@@H]2[C@@H](O)C[C@@]2(C)[C@H]1CC[C@]2(O)C(=O)CO [prednisolone]
- Unbound fraction, high limit, literature average [6]: 53%
- Unbound fraction, low limit, literature average [6]: 9%
- Sigmoidicity parameter γ (TNFα release [1]): 1.33
- TNFα inhibition at the highest studied doses (TNFα release [2]; [8]): 60–75%
- Equipotent dose of prednisolone (TNFα release [2]; equipotent to 40 mg AZD9567, 95% CI of 14–29 mg): 20 mg
- Estimated TNFα inhibition (TNFα release [2]; prednisolone 20 mg, average over 24 hours following 5 consecutive daily doses): 43%
- half-life ([7]; human, plasma, oral): 1.9 h
- Contribution of the first phase to AUC ([7]; unbound prednisolone): 66%
- Inter-compartment clearance Q ([7]; unbound prednisolone): 5.81 L/h
- Mean transit time tm ([7]; unbound prednisolone): 0.772 h
- Peripheral volume of distribution Vp ([7]; unbound prednisolone): 23.6 L
- Central volume of distribution Vc [7, 9]: 352 L
- Clearance CL [7, 9]: 110 L/h
- No. of transit compartments n ([7]; unbound prednisolone, transit compartment absorption): 8.11
- Inhibition of cytokine release [4]: inhibited the release of the cytokines

Source: paper PMC7438818 (CPT: Pharmacometrics & Systems Pharmacology, 2020)
